Assay results published in ChEMBL document CHEMBL3425458, “Design, synthesis and antitumor activity of triterpenoid pyrazine derivatives from 23-hydroxybetulinic acid” (Eur J Med Chem, 2015).

How the values were obtained:
[1] = test system: H22; assay: In vivo antitumor activity […] cells xenografted in mouse assessed as tumor growth inhibitory ratio at 30 mg/kg, ip administered after 7 days of tumor transplantation measured at 25th day after tumor inoculation; assay type: functional; conditions: 168 h, route intraperitoneal
In short: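 Mice bearing H22 liver cancer, 10 per group. Test article at 30 mg/kg ip. Vehicle 0.5 mL/mouse iv. Cyclophosphamide 30 mg/kg iv as positive control. Tumor weight recorded to give tumor inhibitory ratio.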

[2] = test system: B16; assay: In vivo antitumor activity against mouse B16 cells xenografted in mouse assessed as tumor growth inhibitory ratio at 30 mg/kg, ip administered after 7 days of tumor transplantation measured at 25th day after tumor inoculation; assay type: functional; conditions: 168 h, route intraperitoneal
[3] = test system: Mus musculus; assay: Toxicity against mouse xenografted […] cells assessed as body weight at 30 mg/kg, ip administered after 7 days of tumor transplantation (reference value: 18.1 to 18.6 gms); assay type: organism-based; parameters: dose 30 mg/kg, route intraperitoneal; conditions: in vivo, 168 h
In short: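 H22 liver cancer-bearing mice, 10 per group at start and end. Test article given ip at 30 mg/kg, with a vehicle group (0.5 mL/mouse, iv). Body weight was recorded at start and at end, alongside tumor weight.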

[4] = test system: Mus musculus; assay: Toxicity against mouse xenografted with mouse B16 cells assessed as body weight at 30 mg/kg, ip administered after 7 days of tumor transplantation (reference value: 18.2 to 18.3 gms); assay type: organism-based; parameters: dose 30 mg/kg, route intraperitoneal; conditions: in vivo, 168 h
[5] = Antiproliferative activity against human HL60 cells assessed as growth inhibition after 72 hrs by MTT assay; assay type: functional, cell-based; conditions: HL-60, 72 h
In short: (§1)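 Values are mean ± S.D. from three different experiments, each performed in triplicate.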

[6] = Antiproliferative activity against human Bel7402 cells assessed as growth inhibition after 72 hrs by MTT assay; assay type: functional, cell-based; conditions: Bel-7402, 72 h
In short: (§2)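 IC50 is the concentration inhibiting 50% cell growth. Values are mean ± S.D. from three different experiments, each performed in triplicate.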

[7] = Antiproliferative activity against human SF763 cells assessed as growth inhibition after 72 hrs by MTT assay; assay type: functional, cell-based; conditions: SF763, 72 h; in short: as §1
[8] = test system: HeLa; assay: Antiproliferative activity against human HeLa cells assessed as growth inhibition after 72 hrs by MTT assay; assay type: functional, cell-based; in short: as §2
[9] = test system: B16; assay: Antiproliferative activity against mouse B16 cells assessed as growth inhibition after 72 hrs by MTT assay; assay type: functional, cell-based; conditions: B16, 72 h; in short: as §2

| SMILES | inhibition in vivo at 30 mg/kg [1] | inhibition in vivo at 30 mg/kg [2] | Activity [3] | Activity [4] | IC50 [5] | IC50 [6] | IC50 [7] | IC50 [8] | IC50 [9] |
| --- | --- | --- | --- | --- | --- | --- | --- | --- | --- |
| C=C(C)[C@@H]1CC[C@]2(C(=O)O)CC[C@]3(C)[C@H](CC[C@@H]4[C@@]5(C)CC[C@H](O)[C@@](C)(CO)[C@@H]5CC[C@]43C)[C@@H]12 | 27.8% | 32.4% | 26.1 g | 26.7 g |  |  |  |  |  |
| C=C(C)[C@@H]1CC[C@]2(C(=O)OCc3ccccc3)CC[C@]3(C)[C@H](CC[C@@H]4[C@@]5(C)Cc6nccnc6[C@@](C)(CO)[C@@H]5CC[C@]43C)[C@@H]12 |  |  |  |  | 18.9 µM | 10.1 µM | 9.54 µM | 12.8 µM | 8.56 µM |
| C=C(C)[C@@H]1CC[C@]2(C(=O)O)CC[C@]3(C)[C@H](CC[C@@H]4[C@@]5(C)Cc6nccnc6[C@@](C)(COC(C)=O)[C@@H]5CC[C@]43C)[C@@H]12 |  |  |  |  | 20.4 µM | 16.8 µM | 11.1 µM | 14.6 µM | 9.9 µM |
| C=C(C)[C@@H]1CC[C@]2(C(=O)O)CC[C@]3(C)[C@H](CC[C@@H]4[C@@]5(C)Cc6nccnc6[C@@](C)(CO)[C@@H]5CC[C@]43C)[C@@H]12 |  |  |  |  | 24.1 µM | 19.1 µM | 15.4 µM | 19.6 µM | 14.9 µM |
| C=C(C)[C@@H]1CC[C@]2(C(=O)OCC)CC[C@]3(C)[C@H](CC[C@@H]4[C@@]5(C)Cc6nccnc6[C@@](C)(CO)[C@@H]5CC[C@]43C)[C@@H]12 |  |  |  |  | 22.5 µM | 14.8 µM | 10 µM | 15.1 µM | 9.97 µM |
| C=C(C)[C@@H]1CC[C@]2(C(=O)OCCO)CC[C@]3(C)[C@H](CC[C@@H]4[C@@]5(C)Cc6nccnc6[C@@](C)(CO)[C@@H]5CC[C@]43C)[C@@H]12 |  |  |  |  | 23.6 µM | 17.4 µM | 13.5 µM | 20.7 µM | 13.1 µM |
| C=CCOC(=O)[C@]12CC[C@@H](C(=C)C)[C@@H]1[C@H]1CC[C@@H]3[C@@]4(C)Cc5nccnc5[C@@](C)(CO)[C@@H]4CC[C@@]3(C)[C@]1(C)CC2 |  |  |  |  | 19.1 µM | 11.9 µM | 8.62 µM | 11 µM | 8.98 µM |
| C=C(C)[C@@H]1CC[C@]2(C(=O)OCC(=O)OCC)CC[C@]3(C)[C@H](CC[C@@H]4[C@@]5(C)Cc6nccnc6[C@@](C)(CO)[C@@H]5CC[C@]43C)[C@@H]12 |  |  |  |  | 23.6 µM | 17 µM | 13.1 µM | 17 µM | 11.3 µM |
| C=C(C)[C@@H]1CC[C@]2(C(=O)OCc3ccc(-c4ccccc4C#N)cc3)CC[C@]3(C)[C@H](CC[C@@H]4[C@@]5(C)Cc6nccnc6[C@@](C)(CO)[C@@H]5CC[C@]43C)[C@@H]12 |  |  |  |  | 11.7 µM | 9.37 µM | 5.63 µM | 9.32 µM | 7.15 µM |
| C=C(C)[C@@H]1CC[C@]2(C(=O)O[C@@H]3O[C@H](CO)[C@@H](O)[C@H](O)[C@H]3O)CC[C@]3(C)[C@H](CC[C@@H]4[C@@]5(C)Cc6nccnc6[C@@](C)(CO)[C@@H]5CC[C@]43C)[C@@H]12 |  |  |  |  | 21.1 µM | 17.7 µM | 11 µM | 15.9 µM | 12.8 µM |
| C=C(C)[C@@H]1CC[C@]2(C(=O)OCC(=O)O)CC[C@]3(C)[C@H](CC[C@@H]4[C@@]5(C)Cc6nccnc6[C@@](C)(CO)[C@@H]5CC[C@]43C)[C@@H]12 |  |  |  |  | 19.5 µM | 13.1 µM | 8.86 µM | 10.1 µM | 9.41 µM |
| C=C(C)[C@@H]1CC[C@]2(C(=O)NCC(=O)OC)CC[C@]3(C)[C@H](CC[C@@H]4[C@@]5(C)Cc6nccnc6[C@@](C)(COC(C)=O)[C@@H]5CC[C@]43C)[C@@H]12 |  |  |  |  | 14.7 µM | 11.1 µM | 9.26 µM | 10.9 µM | 8.08 µM |
| C=C(C)[C@@H]1CC[C@]2(C(=O)OCCO)CC[C@]3(C)[C@H](CC[C@@H]4[C@@]5(C)Cc6nccnc6[C@@](C)(COC(C)=O)[C@@H]5CC[C@]43C)[C@@H]12 |  |  |  |  | 22.2 µM | 15.7 µM | 13 µM | 17.5 µM | 12.1 µM |
| C=C(C)[C@@H]1CC[C@]2(C(=O)Oc3ccc(C#N)cc3)CC[C@]3(C)[C@H](CC[C@@H]4[C@@]5(C)Cc6nccnc6[C@@](C)(COC(C)=O)[C@@H]5CC[C@]43C)[C@@H]12 |  |  |  |  | 10.2 µM | 8.09 µM | 5.77 µM | 7.91 µM | 6.02 µM |
| O=P1(N(CCCl)CCCl)NCCCO1 (centres undefined) [CYCLOPHOSPHAMIDE ANHYDROUS] | 53.7% |  | 25.7 g |  |  |  |  |  |  |
| COc1cccc2c1C(=O)c1c(O)c3c(c(O)c1C2=O)C[C@@](O)(C(=O)CO)C[C@@H]3O[C@H]1C[C@H](N)[C@H](O)[C@H](C)O1 [DOXORUBICIN] |  |  |  |  |  | 0.22 µM |  |  |  |
| O=c1[nH]cc(F)c(=O)[nH]1 [FLUOROURACIL] |  | 70.3% |  | 26.2 g |  |  |  |  |  |
